# Data published in article PMC5769151 (Journal of medicinal chemistry, 2015).
# Columns and labels:
# NK1R [1] = biological target: T1, NK1R (Homo sapiens, UniProt P25103); type: cell-based
# Target sequence in this assay (P25103 whole entry, species assumed): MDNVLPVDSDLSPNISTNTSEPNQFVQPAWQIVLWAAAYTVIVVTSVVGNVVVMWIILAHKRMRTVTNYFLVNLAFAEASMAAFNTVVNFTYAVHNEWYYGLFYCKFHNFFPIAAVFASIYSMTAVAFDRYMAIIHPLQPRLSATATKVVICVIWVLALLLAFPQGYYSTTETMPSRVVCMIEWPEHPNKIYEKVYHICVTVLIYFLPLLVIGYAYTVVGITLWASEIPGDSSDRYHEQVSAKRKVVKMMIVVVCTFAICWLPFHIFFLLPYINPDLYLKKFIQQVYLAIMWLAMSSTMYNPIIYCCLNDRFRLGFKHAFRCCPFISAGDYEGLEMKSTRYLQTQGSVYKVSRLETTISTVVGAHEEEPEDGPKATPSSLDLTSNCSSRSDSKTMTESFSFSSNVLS
# NK1R [2] = biological target: T1, NK1R; assay: hNK1/CHO cell membrane radioligand binding assay; conditions: binding ratio human/rat NK1
# Target sequence in this assay (P25103 whole entry): as the sequence (P25103 whole entry, species assumed) above
# μ opioid receptor (MOR) = type: binding
# MOR = MOR (Homo sapiens, UniProt P35372); type: cell-based
# GPI (MOR) = assay: Guinea pig isolated ileum; type: cell-based; conditions: IC50 μ / IC50 δ
# Summary of the method: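 Male Hartley guinea pig ileum LMMP (0.1 Hz, 0.4 ms) and male ICR mouse vasa deferentia (0.5 g tension, Mg-free Krebs, 37 °C, O2/CO2 95:5; 0.1 Hz single pulses, 2.0 ms), electrically stimulated at supramaximal voltage.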
# GPI/LMMP (NK1R) = GPI/LMMP (NK1R) (Cavia porcellus, UniProt P30547); assay: GPI/LMMP functional assay at NK1R; type: cell-based, guinea pig; conditions: at the concentration printed in the cell
# Chain of GPI/LMMP (NK1R) (P30547 whole entry): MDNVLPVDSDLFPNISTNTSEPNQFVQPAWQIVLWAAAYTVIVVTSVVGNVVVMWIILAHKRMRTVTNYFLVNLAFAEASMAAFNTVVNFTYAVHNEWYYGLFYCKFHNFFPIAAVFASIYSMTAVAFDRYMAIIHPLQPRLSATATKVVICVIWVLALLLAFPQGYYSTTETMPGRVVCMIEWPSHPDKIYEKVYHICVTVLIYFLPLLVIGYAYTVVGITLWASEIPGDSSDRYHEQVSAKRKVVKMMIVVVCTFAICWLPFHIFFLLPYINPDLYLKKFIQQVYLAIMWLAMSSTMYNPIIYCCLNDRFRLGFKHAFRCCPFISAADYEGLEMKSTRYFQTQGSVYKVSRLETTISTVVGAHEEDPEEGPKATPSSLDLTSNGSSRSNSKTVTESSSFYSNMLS
# Chain of MOR (P35372 whole entry): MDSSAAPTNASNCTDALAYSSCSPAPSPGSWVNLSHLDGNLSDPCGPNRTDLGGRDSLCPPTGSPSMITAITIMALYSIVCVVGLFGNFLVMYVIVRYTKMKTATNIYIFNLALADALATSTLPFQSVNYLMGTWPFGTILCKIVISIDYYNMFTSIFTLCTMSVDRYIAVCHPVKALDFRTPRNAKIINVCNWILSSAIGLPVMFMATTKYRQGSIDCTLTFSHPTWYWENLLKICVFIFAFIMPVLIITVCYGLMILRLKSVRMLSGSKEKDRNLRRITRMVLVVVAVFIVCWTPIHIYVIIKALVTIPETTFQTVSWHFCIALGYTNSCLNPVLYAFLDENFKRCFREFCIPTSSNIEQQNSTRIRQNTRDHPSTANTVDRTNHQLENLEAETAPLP
smiles,measurement,setting,value
Cc1cc(O)cc(C)c1C[C@H](N)C(=O)N[C@H](C)C(=O)NCC(=O)N[C@@H](Cc1ccccc1)C(=O)N1CCC[C@H]1C(=O)N[C@@H](CC(C)C)C(=O)N[C@@H](Cc1c[nH]c2ccccc12)C(=O)NCc1cc(C(F)(F)F)cc(C(F)(F)F)c1 [ligand 4],Kb,NK1R [1],11 ± 10 nM
same,Ki^hNK1/Ki^rNK1,NK1R [2],1/19
same,Ki^μ/Ki^δ,μ opioid receptor (MOR); binding ratio MOR/DOR,3/1
same,log[IC50±] (MOR),"μ opioid receptor (MOR); log IC50 from nonlinear regression, MOR binding",−8.63 ± 0.04
same,MOR/DOR IC50 ratio (cAMP assay),MOR,6/1
same,GPI/MVD IC50 ratio,GPI (MOR),26/1
same,GPI/LMMP (NK1R) agonism,GPI/LMMP (NK1R),none at 100 nM
